Reference: ChEMBL document CHEMBL4665824, “Characterization and Discovery of a Selective Small-Molecule Modulator of Mitochondrial Complex I Targeting a Unique Binding Site” (J Med Chem, 2020)
Calls of active or inactive are those of the source. The calls are words filed in the database; no cut-off is given here.

Legend:
[1] = species: Mus musculus; assay: Binding affinity to purified C57BL/6 mouse cerebral cortex mitochondrial complex 1 assessed as labelling of 51 kDa sub unit at 1 to 10 uM incubated for 45 mins under irradiation by SDS-PAGE analysis; settings: Mitochondria, dose microM 1-10, time 45.0 min
Outline: (§1)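 Preincubated with DMSO or competitor 45 min at 4 °C, then photoaffinity probe added for 30 min at 4 °C. Irradiated 365 nm, 10 min on ice, then run on SDS-PAGE. Read by in-gel fluorescence (488 nm excitation), or after streptavidin pull-down by silver stain. Three independent experiments.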

[2] = species: Mus musculus; assay: Binding affinity to purified C57BL/6 mouse cerebral cortex mitochondrial complex 1 assessed as labelling of 51 kDa sub unit at 10 uM in presence of IQ site inhibitor rotenone incubated for 45 mins under irradiation by SDS-PAGE analysis; settings: Mitochondria; outline: as §1
[3] = species: Mus musculus; assay: Binding affinity to purified C57BL/6 mouse cerebral cortex mitochondrial complex 1 assessed as labelling of 13 kDa sub unit at 1 to 10 uM incubated for 45 mins under irradiation by SDS-PAGE analysis; settings: Mitochondria, dose microM 1-10, time 45.0 min; outline: as §1
[4] = species: Mus musculus; assay: Binding affinity to purified C57BL/6 mouse cerebral cortex mitochondrial complex 1 assessed as labelling of 24 kDa sub unit at 1 to 10 uM incubated for 45 mins under irradiation by SDS-PAGE analysis; settings: Mitochondria, dose microM 1-10, time 45.0 min; outline: as §1
[5] = species: Mus musculus; assay: Binding affinity to purified C57BL/6 mouse cerebral cortex mitochondrial complex 1 assessed as labelling of 49 kDa sub unit at 10 uM in presence of NADH incubated for 45 mins under irradiation by SDS-PAGE analysis; settings: Mitochondria; outline: as §1
[6] = species: Mus musculus; assay: Binding affinity to purified C57BL/6 mouse cerebral cortex mitochondrial complex 1 assessed as labelling of 24 kDa sub unit at 10 uM in presence of NADH incubated for 45 mins under irradiation by SDS-PAGE analysis; settings: Mitochondria; outline: as §1
[7] = species: Mus musculus; assay: Binding affinity to purified C57BL/6 mouse cerebral cortex mitochondrial complex 1 assessed as labelling of 13 kDa sub unit at 10 uM in presence of ZCM-I-1 incubated for 45 mins under irradiation by SDS-PAGE analysis; settings: Mitochondria; outline: as §1
[8] = species: Mus musculus; assay: Binding affinity to purified C57BL/6 mouse cerebral cortex mitochondrial complex 1 assessed as labelling of 49 kDa sub unit at 10 uM in presence of IQ site inhibitor rotenone incubated for 45 mins under irradiation by SDS-PAGE analysis; settings: Mitochondria; outline: as §1
[9] = system: MC65; assay: Inhibition of mitochondrial complex 1 in human MC65 cells assessed as protective potency concentration; assay type: cell-based
[10] = species: Mus musculus; assay: Binding affinity to purified C57BL/6 mouse cerebral cortex mitochondrial complex 1 assessed as labelling of 75 kDa sub unit at 10 uM in presence of FMN incubated for 45 mins under irradiation by SDS-PAGE analysis; settings: Mitochondria; outline: as §1
[11] = species: Mus musculus; assay: Binding affinity to purified C57BL/6 mouse cerebral cortex mitochondrial complex 1 assessed as labelling of 75 kDa sub unit at 10 uM in presence of NADH incubated for 45 mins under irradiation by SDS-PAGE analysis; settings: Mitochondria; outline: as §1
[12] = species: Mus musculus; assay: Binding affinity to purified C57BL/6 mouse cerebral cortex mitochondrial complex 1 assessed as labelling of 24 kDa sub unit at 10 uM in presence of IQ site inhibitor rotenone incubated for 45 mins under irradiation by SDS-PAGE analysis; settings: Mitochondria; outline: as §1
[13] = Drug localization in mitochondria human MC65 cells at 3 uM incubated for 3.5 hrs by immunocytochemistry; assay type: ADME; settings: mc65, 3.5 h
Outline: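 MC65 cells plated 24 h on poly-D-lysine coverslips, given 3 μM probe for 3.5 h, then MitoTracker Red (300 nM) for 30 min. Fixed in 4% formaldehyde 15 min, DAPI-stained, mounted. Imaged by confocal microscopy (63x/1.40 oil) and analysed for colocalization coefficients.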

[14] = species: Mus musculus; assay: Binding affinity to purified C57BL/6 mouse cerebral cortex mitochondrial complex 1 assessed as labelling of IF site ( 49 kDa) sub unit at 1 to 10 uM incubated for 45 mins under irradiation by SDS-PAGE analysis; settings: Mitochondria, dose microM 1-10, time 45.0 min; outline: as §1
[15] = species: Mus musculus; assay: Binding affinity to purified C57BL/6 mouse cerebral cortex mitochondrial complex 1 assessed as labelling of 13 kDa sub unit at 10 uM in presence of FMN incubated for 45 mins under irradiation by SDS-PAGE analysis; settings: Mitochondria; outline: as §1
[16] = Drug localization in mitochondria mouse cortical neuron at 25 uM incubated for 4 hrs by immunocytochemistry; assay type: ADME; settings: cortical neurone
Outline: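 Mouse primary cortical neurons (E15.5 C57BL/6J cortex, DIV 10–12; cytarabine 1 μM from DIV 3–6) given 25 μM probe for 4 h, then Mitotracker Red CMXRos (25 nM) for 30 min. Washed by half-media exchanges with phenol-red-free medium. Imaged live by confocal microscopy, 63x/1.4 NA oil objective.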

[17] = species: Mus musculus; assay: Binding affinity to purified C57BL/6 mouse cerebral cortex mitochondrial complex 1 assessed as labelling of 13 kDa sub unit at 10 uM in presence of NADH incubated for 45 mins under irradiation by SDS-PAGE analysis; settings: Mitochondria; outline: as §1
[18] = species: Mus musculus; assay: Binding affinity to purified C57BL/6 mouse cerebral cortex mitochondrial complex 1 assessed as labelling of 51 kDa sub unit at 10 uM in presence of ZCM-I-1 incubated for 45 mins under irradiation by SDS-PAGE analysis; settings: Mitochondria; outline: as §1
[19] = species: Mus musculus; assay: Binding affinity to purified C57BL/6 mouse cerebral cortex mitochondrial complex 1 assessed as labelling of 24 kDa sub unit at 10 uM in presence of ZCM-I-1 incubated for 45 mins under irradiation by SDS-PAGE analysis; settings: Mitochondria; outline: as §1
[20] = species: Mus musculus; assay: Binding affinity to purified C57BL/6 mouse cerebral cortex mitochondrial complex 1 assessed as labelling of 51 kDa sub unit at 10 uM in presence of FMN incubated for 45 mins under irradiation by SDS-PAGE analysis; settings: Mitochondria; outline: as §1
[21] = species: Mus musculus; assay: Binding affinity to purified C57BL/6 mouse cerebral cortex mitochondrial complex 1 assessed as labelling of 24 kDa sub unit at 10 uM in presence of FMN incubated for 45 mins under irradiation by SDS-PAGE analysis; settings: Mitochondria; outline: as §1
[22] = species: Mus musculus; assay: Binding affinity to purified C57BL/6 mouse cerebral cortex mitochondrial complex 1 assessed as labelling of 75 kDa sub unit at 10 uM in presence of IQ site inhibitor rotenone incubated for 45 mins under irradiation by SDS-PAGE analysis; settings: Mitochondria; outline: as §1
[23] = species: Mus musculus; assay: Binding affinity to purified C57BL/6 mouse cerebral cortex mitochondrial complex 1 assessed as labelling of 75 kDa sub unit at 1 to 10 uM incubated for 45 mins under irradiation by SDS-PAGE analysis; settings: Mitochondria, dose microM 1-10, time 45.0 min; outline: as §1
[24] = species: Mus musculus; assay: Binding affinity to purified C57BL/6 mouse cerebral cortex mitochondrial complex 1 assessed as labelling of 49 kDa sub unit at 10 uM in presence of FMN incubated for 45 mins under irradiation by SDS-PAGE analysis; settings: Mitochondria; outline: as §1
[25] = species: Mus musculus; assay: Inhibition of mitochondrial complex 1 in permeabilized mouse brain mitochondria assessed as reduction in ROS production at 1 uM incubated for 1 hr after TC removal by Amplex Red and horseradish peroxidase based assay
[26] = species: Mus musculus; assay: Binding affinity to purified C57BL/6 mouse cerebral cortex mitochondrial complex 1 assessed as labelling of IF site ( 49 kDa) sub unit at 10 uM in presence of ZCM-I-1 incubated for 45 mins under irradiation by SDS-PAGE analysis; settings: Mitochondria; outline: as §1
[27] = species: Mus musculus; assay: Binding affinity to purified C57BL/6 mouse cerebral cortex mitochondrial complex 1 assessed as labelling of 13 kDa sub unit at 10 uM in presence of IQ site inhibitor rotenone incubated for 45 mins under irradiation by SDS-PAGE analysis; settings: Mitochondria; outline: as §1
[28] = species: Mus musculus; assay: Binding affinity to purified C57BL/6 mouse cerebral cortex mitochondrial complex 1 assessed as labelling of 51 kDa sub unit at 10 uM in presence of NADH incubated for 45 mins under irradiation by SDS-PAGE analysis; settings: Mitochondria; outline: as §1
[29] = species: Mus musculus; assay: Binding affinity to purified C57BL/6 mouse cerebral cortex mitochondrial complex 1 assessed as labelling of 75 kDa sub unit at 10 uM in presence of ZCM-I-1 incubated for 45 mins under irradiation by SDS-PAGE analysis; settings: Mitochondria; outline: as §1

Q: With `COc1ccc2[nH]cc(CCNC(=O)C(CCC3(CCc4cn(CCCNc5ccc([N+](=O)[O-])c6nonc56)nn4)N=N3)C(=O)CCc3ccc(O)cc3)c2c1` (centres undefined) as the molecule, how does the Activity [1] read?
A: Active

Q: And the Activity [2]?
A: Active

Q: And the Activity [3]?
A: Active

Q: And the Activity [4]?
A: Active

Q: And the Activity [5]?
A: inactive

Q: What about the Activity [6] of the same molecule?
A: inactive

Q: And the Activity [7]?
A: inactive

Q: And the Activity [8]?
A: Active

Q: And the INH [9]?
A: 96.8 nM

Q: And the Activity [10]?
A: inactive

Q: What about the Activity [11] of the same molecule?
A: inactive

Q: What about the Activity [12] of the same molecule?
A: Active

Q: And the Drug uptake [13]?
A: Active

Q: And the Activity [14]?
A: Active

Q: What about the Activity [15] of the same molecule?
A: inactive

Q: And the Drug uptake [16]?
A: Active

Q: And the Activity [17]?
A: inactive

Q: What about the Activity [18] of the same molecule?
A: inactive

Q: What about the Activity [19] of the same molecule?
A: inactive

Q: What about the Activity [20] of the same molecule?
A: inactive

Q: What about the Activity [21] of the same molecule?
A: inactive

Q: And the Activity [22]?
A: Active

Q: And the Activity [23]?
A: Active

Q: And the Activity [24]?
A: inactive

Q: And the inhibition [25]?
A: inactive

Q: And the Activity [26]?
A: inactive

Q: And the Activity [27]?
A: Active

Q: And the Activity [28]?
A: inactive

Q: With `COc1ccc2[nH]cc(CCNC(=O)C(CCC3(CCc4cn(CCOCCOCCNC(=O)CCCCC5SCC6NC(=O)NC65)nn4)N=N3)C(=O)CCc3ccc(O)cc3)c2c1` (centres undefined) as the molecule, how does the Activity [7] read?
A: inactive

Q: What about the Activity [29] of the same molecule?
A: inactive

Q: And the INH [9]?
A: > 3 nM

Q: What about the Activity [18] of the same molecule?
A: inactive

Q: What about the Activity [19] of the same molecule?
A: inactive

Q: What about the Activity [26] of the same molecule?
A: inactive
